This excerpt belongs to a sample that is enriched for hits.
IDH1 mut inh = inhibitors of human IDH1 R132H; inhibition, % at 10 µM; IDH1 R132H reductase, diaphorase/resazurin fluorescence, 60 min; O75874; hit rate 0.18% among 70,000; in the data active means inhibition above about 34%; inconclusive means no clear call, values can overlap the other calls; inactive means below about 11%;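 further: 0% = DMSO and 100% = no enzyme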
Target sequence (O75874 whole entry R132H): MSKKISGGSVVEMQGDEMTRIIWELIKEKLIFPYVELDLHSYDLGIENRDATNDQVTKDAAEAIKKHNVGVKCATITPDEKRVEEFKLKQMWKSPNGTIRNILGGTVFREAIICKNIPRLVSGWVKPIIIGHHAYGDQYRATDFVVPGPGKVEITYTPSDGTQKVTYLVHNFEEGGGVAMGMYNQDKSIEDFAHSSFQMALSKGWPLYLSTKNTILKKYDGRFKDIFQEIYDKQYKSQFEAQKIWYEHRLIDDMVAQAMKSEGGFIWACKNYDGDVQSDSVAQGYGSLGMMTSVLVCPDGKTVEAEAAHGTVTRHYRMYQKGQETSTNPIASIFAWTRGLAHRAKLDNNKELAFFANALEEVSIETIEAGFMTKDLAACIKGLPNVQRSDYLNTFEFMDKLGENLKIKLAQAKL
GASC1 inh = KDM4C (human) demethylase inhibition; Q9H3R0; GST-KDM4C 2-372, H3K9me3 peptide, LANCE TR-FRET; inhibition, % at 12.5 µM; hit rate 0.15% among 96,000; AID 720574;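 active means mean replicate inhibition above about 25%, with at least 55% of replicates also reaching it, limit read from the data, passing the limit was not always enough; inconclusive means only one of those two conditions met; inactive means neither condition met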
Target sequence (Q9H3R0 2-372 limits assumed): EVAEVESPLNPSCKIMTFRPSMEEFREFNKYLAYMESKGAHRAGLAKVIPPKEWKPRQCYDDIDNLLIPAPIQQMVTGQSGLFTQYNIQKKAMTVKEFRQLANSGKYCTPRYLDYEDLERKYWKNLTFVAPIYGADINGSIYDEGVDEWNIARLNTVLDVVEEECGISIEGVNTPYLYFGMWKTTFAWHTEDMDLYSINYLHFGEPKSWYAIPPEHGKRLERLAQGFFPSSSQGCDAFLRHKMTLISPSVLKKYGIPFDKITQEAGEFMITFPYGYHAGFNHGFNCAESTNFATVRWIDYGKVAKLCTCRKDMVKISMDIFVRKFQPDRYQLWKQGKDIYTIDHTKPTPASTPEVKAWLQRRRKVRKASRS
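System: N-terminal GST-fused human GASC-1 (KDM4C) fragment, residues 2-372 / Amount: 10 nM GST-KDM4C in enzyme reaction / Also added: H3K9me3 peptide with Fe(II)/2OG / Times: 30 min demethylation and 1 h detection at room temperature / Signal: LANCE TR-FRET / Read-out basis: Fall in 671/618 emission ratio as inhibition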
T cruzi growth-1 = blocks T. cruzi growth in NIH3T3 culture; T. cruzi beta-gal in NIH3T3, GalScreen luminescence, 90 h; inhibition, % at 8.34 µM; AID 624255; hit rate 5.9% among 77,000;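 active means mean inhibition above about 93%, with at least 55% of replicates each passing it, limit read from the data, passing the limit was not always enough; inconclusive means only one of those two conditions holds; inactive means neither condition holds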
T cruzi growth-2 = inhibitors of T. cruzi proliferation | shares compounds with T cruzi growth-1 | T. cruzi beta-gal in NIH3T3, GalScreen luminescence, 90 h | inhibition, % at 8.35 µM | hit rate 72% among 5,600;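 active means mean replicate inhibition above about 95% and at least 55% of replicates individually reaching it, limit read from the data; inconclusive means only one of the two criteria is met; inactive means neither criterion is met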
T cruzi growth-3 = inhibitors of T. cruzi proliferation. shares compounds with T cruzi growth-1. T. cruzi beta-gal in NIH3T3, GalScreen luminescence, 90 h. inhibition, % at 2.09 µM. hit rate 21% among 5,600. AID 651740;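 active means mean inhibition above about 95%, with at least 55% of replicates also reaching it, limit read from the data; inconclusive means meets just one of the two conditions; inactive means meets neither condition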;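 further: plate controls were neutral control median for no effect and positive control median for full effect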
NIH3T3 tox = kills mouse NIH/3T3 fibroblasts; hit rate 14% among 5,600; shares compounds with T cruzi growth-1; NIH/3T3 viability, CellTiter-Glo ATP luminescence, 90 h; cytotoxicity (signal decrease), % at 8.35 µM;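 active means mean signal decrease across replicates above about 35% based on untreated-well scatter, with enough replicates individually passing, limit read from the data; inconclusive means no rule stated though some were filed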;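 further: 0% = median of neutral control wells and 100% = median of positive control wells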
NIH3T3 tox 2 = kills mouse NIH/3T3 fibroblasts | NIH/3T3 viability, CellTiter-Glo ATP luminescence, 90 h | hit rate 56% among 5,600 | inhibition, % at 24.9 µM | shares compounds with T cruzi growth-1;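 active means mean loss of cell viability signal at or above a set limit, and enough replicates individually reaching it; inconclusive means meets only the mean limit or only the replicate share; inactive means meets neither condition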;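 further: 0% = median of neutral control wells and 100% = median of positive control wells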
* marks the source's active call; other numbers are inactive results; u = inconclusive; x = no result given; ! = not active in a repeat.

SMILES | IDH1 mut inh | GASC1 inh | T cruzi growth-1 | T cruzi growth-2 | T cruzi growth-3 | NIH3T3 tox | NIH3T3 tox 2
C[C@@H]1CN([C@H](C)CO)S(=O)(=O)c2ccc(C3=CCCCC3)cc2O[C@@H]1CN(C)C | -1.7 | -1.9 | -17.3 | x | x | x | x
Cn1cnc(S(=O)(=O)N2CCCCN3[C@H](C2)[C@H](c2ccc(C4=CCCCC4)cc2)[C@@H]3CO)c1 | x | 0.4 | 41.6 | x | x | x | x
N#C[C@H]1[C@H](c2ccc(C#CC3CC3)cc2)[C@H](CO)N1C(=O)Cc1ccccn1 | x | 1.3 | 105.4* | 104.4* | 74.3 | -3.4 | 3.4
CCS(=O)(=O)N1CCCCN2[C@H](C1)[C@H](c1ccc(-c3cccc(C#N)c3)cc1)[C@@H]2CO | x | 0.0 | 107.4* | 24.5 | -15.2 | 10.9 | 20.4
COc1ccc2c3c(n(C)c2c1)[C@H](CO)N(CC1CCOCC1)CC31CCN(C(=O)Nc2ccccc2)CC1 | x | -2.1 | x | x | x | x | x
Cc1cccc(S(=O)(=O)N2CC[C@@H]3[C@H]2c2cc(-c4ccccc4F)ccc2N[C@@H]3CO)c1 | x | 0.0 | 14.6 | x | x | x | x
C[C@H](CO)N1C[C@H](C)[C@@H](CN(C)S(=O)(=O)c2ccc(Cl)cc2)OCCCC[C@H](C)Oc2ccc(NS(=O)(=O)c3ccc(Cl)cc3)cc2C1=O | x | -0.9 | 87.0 | x | x | x | x
C[C@@H]1CN([C@H](C)CO)S(=O)(=O)c2ccc(-c3cccc(C(=O)N(C)C)c3)cc2O[C@@H]1CN(C)C(=O)Nc1ccc(F)cc1 | 0.2 | 0.0 | 21.8 | x | x | x | x
C/C=C/c1ccc2c(c1)O[C@H](CN(C)C(=O)Nc1ccc(F)cc1)[C@@H](C)CN([C@@H](C)CO)S2(=O)=O | -0.1 | 2.5 | 6.6 | x | x | x | x
COC(=O)c1ccc(CN2CC(=O)N3[C@H](CO)[C@@H](c4ccc(-c5cccnc5)cc4)[C@H]3C2)cc1 | x | 1.0 | x | x | x | x | x
C/C=C/c1ccc2c(c1)O[C@H](CN(C)Cc1ccc(F)cc1)[C@@H](C)CN([C@@H](C)CO)S2(=O)=O | 1.1 | -1.3 | 117.4* | u | 89.1 | 7.6 | 103.6*
O=C(NCc1cccnc1)C(=O)Nc1ccccc1F | -0.1 | x | x | x | x | x | x
C[C@@H]1CN([C@@H](C)CO)C(=O)c2ccccc2-c2ccccc2CO[C@@H]1CN(C)S(=O)(=O)c1cccs1 | -3.6 | -2.6 | 115.1* | 92.3 | 6.6 | 1.8 | u
C[C@@H]1CN([C@H](C)CO)S(=O)(=O)c2ccc(/C=C/c3ccccc3)cc2O[C@@H]1CN(C)C(=O)Nc1cc(F)ccc1F | -3.3 | -0.3 | x | x | x | x | x
CCS(=O)(=O)Nc1ccc2c(c1)C(=O)N(C)[C@H]1CC[C@@H](CC(=O)NCCCN3CCOCC3)O[C@H]1CO2 | x | -1.8 | 13.3 | x | x | x | x
CN1C(=O)c2cc(NC(=O)c3ccccc3Cl)ccc2OC[C@@H]2O[C@@H](CC(=O)NCC(F)(F)F)CC[C@H]21 | x | x | 23.1 | x | x | x | x
CC(C)C#Cc1ccc([C@@H]2[C@@H](CO)N3CCCCN(S(=O)(=O)Cc4ccccc4)C[C@@H]23)cc1 | x | -0.9 | 101.1* | 105.0* | 83.5 | 37.1* | 104.3*
CC(=O)N1C[C@H]2[C@@H](c3ccccc31)[C@H](CO)N2C(=O)Nc1ccc(F)cc1 | x | 1.3 | -20.0 | x | x | x | x
C[C@@H]1CN([C@@H](C)CO)C(=O)c2cc(C#Cc3ccccn3)cnc2O[C@@H]1CN(C)Cc1cncnc1 | 1.0 | -2.5 | u | 104.2* | 27.9 | 13.7 | -6.1
O=C(C[C@H]1C=C[C@@H](NS(=O)(=O)c2ccc(F)cc2)[C@H](CO)O1)NCc1ccncn1 | 0.2 | 1.0 | -9.7 | x | x | x | x
OC[C@H]1[C@H](c2ccc(-c3ccc(F)cc3)cc2)[C@@H]2CN(Cc3cccnc3)CCCCN12 | x | 0.5 | 110.1* | 114.4* | 90.6 | 16.7 | 102.6*
CC(C)C(=O)Nc1ccc2c(c1)C(=O)N(C)[C@H]1CC[C@@H](CC(=O)NCc3ccccc3)O[C@@H]1CO2 | x | -1.4 | 26.9 | x | x | x | x
C[C@H](CO)N1C[C@H](C)[C@@H](CN(C)C(=O)Nc2ccc(F)cc2)Oc2cc(-c3ccc(F)cc3)ccc2S1(=O)=O | x | 0.5 | 117.8* | 96.4* | 46.2 | 44.2* | 45.5*
COc1ccc(-c2ccc([C@@H]3[C@@H](CO)N(C(=O)NC4CCCC4)[C@H]3C#N)cc2)cc1 | x | -2.3 | u | 29.6 | -4.8 | -2.4 | -12.4
CC(C)NC(=O)N(C)C[C@@H]1Oc2ncc(C#Cc3ccncc3)cc2C(=O)N([C@H](C)CO)C[C@H]1C | 2.4 | -0.5 | 1.6 | x | x | x | x
SMILES | IDH1 mut inh | GASC1 inh | T cruzi growth-1 | T cruzi growth-2 | T cruzi growth-3 | NIH3T3 tox | NIH3T3 tox 2
C[C@@H]1CCCCO[C@@H](CN(C)Cc2ccc3c(c2)OCO3)[C@H](C)CN([C@H](C)CO)C(=O)c2cc(NS(=O)(=O)c3ccc(F)cc3)ccc2O1 | 1.0 | -0.7 | 83.0 | x | x | x | x
CCCC#Cc1ccc2c(c1)O[C@@H](CN(C)Cc1ccncc1)[C@H](C)CN([C@@H](C)CO)S2(=O)=O | 6.4 | 4.9 | 120.9* | 101.0* | 107.1* | 62.9* | 103.7*
C[C@@H]1CCCCO[C@H](CN(C)C(=O)Nc2ccccc2)[C@H](C)CN([C@@H](C)CO)C(=O)c2cc(NC(=O)Nc3ccccc3)ccc2O1 | 2.8 | -0.1 | 74.8 | x | x | x | x
COc1ccc(S(=O)(=O)N(C)C[C@@H]2OCCCC[C@H](C)Oc3ccc(NC(=O)Nc4ccc(F)cc4)cc3C(=O)N([C@@H](C)CO)C[C@H]2C)cc1 | x | -1.5 | 64.0 | x | x | x | x
CCCC#Cc1ccc([C@@H]2[C@@H](CO)N3CCCCN(S(=O)(=O)Cc4ccccc4)C[C@@H]23)cc1 | x | -2.0 | 83.8 | x | x | x | x
Cc1noc(C)c1S(=O)(=O)N(C)C[C@@H]1OCCCC[C@H](C)Oc2ccc(NC(=O)Nc3cccc4ccccc34)cc2C(=O)N([C@H](C)CO)C[C@@H]1C | x | -6.2 | 108.7* | 98.1* | -36.7 | 73.9* | 77.3*
C[C@@H]1CN([C@H](C)CO)C(=O)Cc2cc(NC(=O)Nc3cccc4ccccc34)ccc2O[C@@H]1CN(C)Cc1ccc(-c2ccccc2)cc1 | 2.0 | -3.1 | 97.9* | 111.8* | 62.2 | 18.8 | u
COc1ccc(C#Cc2ccc([C@H]3[C@H](CO)N4CCCCN(S(=O)(=O)c5ccccc5)C[C@@H]34)cc2)cc1 | x | 1.1 | 53.7 | x | x | x | x
CCCC(=O)Nc1ccc2c(c1)C(=O)N(C)C[C@H](OC)[C@@H](C)CN(Cc1nccs1)[C@H](C)CO2 | -0.4 | 0.9 | -4.5 | x | x | x | x
Cc1ccc(S(=O)(=O)N(C)C[C@H]2OCCCC[C@@H](C)Oc3ccc(NS(=O)(=O)c4cccs4)cc3C(=O)N([C@@H](C)CO)C[C@H]2C)cc1 | 1.8 | -0.6 | 102.5* | 112.3* | 63.0 | -9.8 | -17.9
CCCN1[C@@H]2c3cccc(=O)n3C[C@@H]2[C@@H](CO)[C@@H]1C(=O)N[C@@H](C)c1ccccc1 | x | 18.6 | x | x | x | x | x

Compound activity as filed in PubChem BioAssay.
